Measurements: ChEMBL document CHEMBL3808283, “Biological Characterization and in Vivo Assessment of the Activity of a New Synthetic Macrocyclic Antifungal Compound” (J Med Chem, 2016)
Converted amounts (≈) assume the structure as drawn. The source made the active and inactive calls. The calls are words filed in the database; no cut-off is given here.

How the values were obtained:
Candida albicans [1] = test: Antifungal activity against Candida albicans 4T measured at 72 hrs by broth dilution assay; format: functional
In short: (§1)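 EUCAST broth microdilution, including the update for non-fermenting yeasts (Cryptococcus, Geotrichum), on clinical and reference yeast isolates. Incubated at 37 °C and read at 24, 48 and 72 h. MIC taken as the lowest concentration with no visible growth. For Cryptococcus and Geotrichum, MICs were read only once growth was visible in the control row.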

Candida albicans [2] = test: Upregulation of CDR2 gene expression in Candida albicans SC5314 at 3 uM after 15 to 45 mins by qRT-PCR method; format: functional, organism-based
In short: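 Log-phase C. albicans treated at 3 µM. RNA extracted with glass-bead disruption, then DNase-treated (10 µg per preparation). Target gene CT values were normalized to an endogenous reference. Fold change calculated as mean normalized expression of samples relative to a selected control.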

Candida albicans [3] = test: Upregulation of RTA2 gene expression in Candida albicans SC5314 at 3 uM after 15 mins by microarray method relative to control; format: functional
In short: (§2)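 Log-phase C. albicans SC5314 in liquid YEPD exposed to 3 µM final for 15 or 45 min; untreated controls taken at the same time points. Three biological replicates. RNA extracted by glass-bead/phenol-chloroform method and integrity checked. One-color Cy3-labeled cRNA (600 ng) hybridized 17 h at 65 °C to 8 × 15K arrays. Expression expressed as fold change versus control.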

Candida albicans [4] = test: Antifungal activity against azole-susceptible Candida albicans isolate DSY294 in immunocompetent Balb/c mouse candidiasis model assessed as reduction in CFU count in kidney at 40 mg/kg/day, ip regime measured on day 7 post infection; format: functional, organism-based
In short: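 Immunocompetent BALB/c mice, groups of 10, were injected in the lateral tail vein with 7 × 10^4 CFU of C. albicans in 200 µL saline. Drug was given ip daily at 40 mg/kg/day in DMSO/PEG 400 2:1 (0.1 mg/mL, 100 µL). Kidneys were taken on day 7, homogenized and plated on YPD agar for 2 days at 30 °C. Read-out was CFU/g; Wilcoxon rank-sum test, P<0.05.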

Candida albicans [5] = test: Antifungal activity against Candida albicans 53T measured at 72 hrs by broth dilution assay; format: functional; in short: as §1
Candida albicans [6] = test: Antifungal activity against Candida albicans ATCC 60193 measured at 72 hrs by broth dilution assay; format: functional; conditions: ATCC 60193, 72 h; in short: as §1
Candida albicans [7] = test: Upregulation of ARE2 gene expression in Candida albicans SC5314 at 3 uM after 15 mins by microarray method relative to control; format: functional; in short: as §2
Candida parapsilosis [8] = test: Antifungal activity against Candida parapsilosis ATCC 34136 measured at 72 hrs by broth dilution assay; format: functional; conditions: Lodderomyces parapsilosis, ATCC 34136, 72 h; in short: as §1
Candida albicans [9] = test: Upregulation of orf19.7336 gene expression in Candida albicans SC5314 at 3 uM after 15 mins by microarray method relative to control; format: functional
In short: (§3)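 Log-phase cultures in liquid YEPD were exposed to 3 µM compound (final) for 15 or 45 min, with untreated controls sampled at the same times, in three biological replicates. Total RNA was extracted by glass-bead/phenol-chloroform disruption and integrity-checked. One-color Cy3-labelled cRNA (600 ng) was hybridized for 17 h at 65 °C to 8 × 15K arrays, and fold change was taken versus control.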

Candida albicans [10] = test: Upregulation of CDR2 gene expression in Candida albicans SC5314 at 3 uM after 45 mins by microarray method relative to control; format: functional; in short: as §2
Candida albicans [11] = test: Upregulation of CDR1 gene expression in Candida albicans SC5314 at 3 uM after 15 mins by microarray method relative to control; format: functional; in short: as §2
Cryptococcus neoformans [12] = test: Fungicidal activity against Cryptococcus neoformans at 40 uM measured at 72 hrs by time kill assay; format: functional, organism-based
Candida albicans [13] = test: Antifungal activity against Candida albicans 4T up to 96 hrs by broth dilution assay; format: functional, organism-based
Candida albicans [14] = test: Upregulation of orf19.6873.1 gene expression in Candida albicans SC5314 at 3 uM after 45 mins by microarray method relative to control; format: functional; in short: as §3
Candida albicans [15] = test: Upregulation of PDR16 gene expression in Candida albicans SC5314 at 3 uM after 15 mins by microarray method relative to control; format: functional; in short: as §2
Candida parapsilosis [16] = test: Ratio of MIC at 24 hrs to MIC at 48 hrs for Candida parapsilosis ATCC 34136; format: functional
In short: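 MICs by EUCAST broth microdilution, with the update for non-fermenting yeasts, incubated at 37 °C. Read at 24, 48 and 72 h as the lowest concentration preventing visible growth.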

Candida albicans [17] = test: Upregulation of IFU5 gene expression in Candida albicans SC5314 at 3 uM after 15 mins by microarray method relative to control; format: functional; in short: as §2
Candida tropicalis = test: Antifungal activity against Candida tropicalis 86E measured at 72 hrs by broth dilution assay; format: functional; in short: as §1
Pichia kudriavzevii [18] = test: Antifungal activity against Candida krusei 193T measured at 48 hrs by broth dilution assay; format: functional; in short: as §1
Candida albicans [19] = test: Antifungal activity against fluconazole-susceptible Candida albicans ATCC 90028 in immunocompetent Balb/c mouse candidiasis model assessed as reduction in CFU count in spleen at 20 to 40 mg/kg/day, ip regime measured on day 7 post infection; format: functional, organism-based
In short: (§4)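 Immunocompetent BALB/c mice, 10 per strain group, injected in the lateral tail vein with 7 × 10^4 CFU of C. albicans in 200 µL sterile saline. Compound given ip daily, 100 µL of 0.1 mg/mL in DMSO/PEG 400 2:1; fluconazole control ip at 8 mg/kg/day. On day 7, spleen and kidneys were excised, weighed and homogenized in saline, then plated on YPD agar for 2 days at 30 °C. Read-out CFU/g; Wilcoxon rank-sum test, P<0.05.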

Candida albicans [20] = test: Antifungal activity against wild type Candida albicans CAF2-1 at 10 uM by serial dilution assay; format: functional, organism-based
Magnusiomyces capitatus = test: Fungicidal activity against Geotrichum capitatum at 40 uM measured at 48 hrs by time kill assay; format: functional
In short: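 EUCAST broth microdilution at 37 °C. From wells at MIC, 2×, 4× and 8× MIC, 10 µL aliquots were taken, serially 10-fold diluted in saline and plated on Sabouraud dextrose agar. Plates were incubated at 37 °C for 24/48 h, and 48 h for Cryptococcus and Geotrichum. Done in duplicate, detection limit 10 CFU/mL. A drop of at least 3 Log10 CFU/mL from the initial inoculum in 24 h counts as fungicidal; a smaller drop counts as fungistatic.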

Candida albicans [21] = test: Antifungal activity against fluconazole-susceptible Candida albicans ATCC 90028 in immunocompetent Balb/c mouse candidiasis model assessed as reduction in CFU count in kidney at 20 to 40 mg/kg/day, ip regime measured on day 7 post infection; format: functional, organism-based; in short: as §4
Candida parapsilosis [22] = test: Antifungal activity against Candida parapsilosis 81E measured at 72 hrs by broth dilution assay; format: functional; conditions: Lodderomyces parapsilosis; in short: as §1
Pichia kudriavzevii [23] = test: Antifungal activity against Candida krusei ATCC 14243 measured at 48 hrs by broth dilution assay; format: functional; conditions: ATCC 14243, 48 h; in short: as §1
[24] = Antifungal activity against Geotrichum silvicola up to 96 hrs by broth dilution assay; format: functional
Cryptococcus neoformans [25] = test: Antifungal activity against Cryptococcus neoformans measured at 24 hrs by broth dilution assay; format: functional, organism-based; in short: as §1
Cryptococcus neoformans [26] = test: Antifungal activity against Cryptococcus neoformans measured at 72 hrs by broth dilution assay; format: functional; in short: as §1

For `C/C=C/CNC(=N)NCCCCCCCCN1CCCCCCCCNC(=N)NC1=O`, the MIC (Candida albicans [1]) was 5 µM (≈ 2.18 µg/mL), the Activity (Candida albicans [2]) was “Active” and the “fold change (FC)” value (Candida albicans [3]) was 3.07. The Activity (Candida albicans [4]) was “Active”, the MIC (Candida albicans [5]) was 5 µM (≈ 2.18 µg/mL) and the MIC (Candida albicans [6]) was 5 µM (≈ 2.18 µg/mL). The “fold change (FC)” value (Candida albicans [7]) was 2.11, the MIC (Candida parapsilosis [8]) was 80 µM (≈ 34.9 µg/mL) and the “fold change (FC)” value (Candida albicans [9]) was 2.8. For the same compound, the “fold change (FC)” value (Candida albicans [10]) was 134.38, the “fold change (FC)” value (Candida albicans [11]) was 3.07 and the Activity (Cryptococcus neoformans [12]) was “Active”. For the same compound, the Activity (Candida albicans [13]) was “Active”, the “fold change (FC)” value (Candida albicans [14]) was 1.9 and the “fold change (FC)” value (Candida albicans [15]) was 4.43. The Ratio (Candida parapsilosis [16]) was 8, the “fold change (FC)” value (Candida albicans [17]) was 1.63 and the MIC (Candida tropicalis) was 5 µM (≈ 2.18 µg/mL). The MIC (Pichia kudriavzevii [18]) was 80 µM (≈ 34.9 µg/mL), the Activity (Candida albicans [19]) was “Active” and the Activity (Candida albicans [20]) was “Active”. The Activity (Magnusiomyces capitatus) was “Active”, the Activity (Candida albicans [21]) was “Active” and the MIC (Candida parapsilosis [22]) was 40 µM (≈ 17.4 µg/mL). The MIC (Pichia kudriavzevii [23]) was 80 µM (≈ 34.9 µg/mL), the Activity [24] was “Active” and the Activity (Cryptococcus neoformans [25]) was “Active”. For the same compound, the MIC (Cryptococcus neoformans [26]) was 20 µM (≈ 8.71 µg/mL).
